Bioassay records (PubChem BioAssay)
Rows were chosen to be rich in hits. Some 0.85% of all compounds tested hit in one or more screens of this group.
TRPN1 ag: agonists of zebrafish TRPN1 channel; HEK293 zebrafish TRPN1-YFP, Fluo-8 calcium fluorescence; 100% = response to 87 µM carbachol; activation, % at 3 µM; 220,000 tested, 0.18% active;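 active = activation above its plate's cutoff, the mean activation of test wells on that plate plus 3 SD, cut at about 19% in these data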;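 also: 0% = DMSO alone and 100% = 87 µM carbachol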
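Assay system: Zebrafish TRPN1-YFP in HEK293 cells | Incubation: Dye loading 1 h at 37 °C, then 30 min room temperature | Measured by: Kinetic Fluo-8 fluorescence, ex 470-495, em 515-575 nm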
CRFBP-R2 agonist: CRF-BP/CRF-R2 complex agonism; HEK293 CRF-R2/CRF-BP, calcium dye fluorescence (FLIPR); percent of saturating CRF peptide response; 350,000 tested, 0.46% active; activation, % at 13.2 µM;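 active = activation of at least 50%, plus an integration ratio under a set limit after plate pattern correction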;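 also: plate controls were neutral control wells without compound for no effect and CRF at EC100 for full effect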
TRPML3 agonist: human mucolipin-3 channel agonism | Q8TDD5 | HEK293 TRPML3-YFP, Fluo-8 calcium fluorescence; 100% = the carbachol control signal | activation, % at 3 µM | 220,000 tested, 0.29% active | AID 1448;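 active = activation above its plate's cutoff, the mean activation of the plate's test wells plus 3 SD, cut at about 12% in these data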;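 also: 0% = DMSO only wells and 100% = carbachol wells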
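Test system: TRPML3-YFP stable HEK293 cells. Doses: single point at 3 µM. Incubation: dye loading 1 h 37 °C then 30 min ambient, 125 s read. Signal: Fluo-8 calcium dye fluorescence, ex 470-495, em 515-575 nm. Measure: percent activation from peak-to-basal fluorescence ratio, scaled between DMSO and carbachol.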
OXTR potentiate: potentiators of human oxytocin receptor. P30559. CHO-OTR cells, Fluo-8 calcium fluorescence, potentiator mode; 0% = oxytocin EC15, 100% = EC100. activation, % at 3 µM. 320,000 tested, 0.061% active. AID 2445;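 active = activation above that plate's cutoff, the mean activation of tested compounds plus 3 SD, cut at about 6.6% in these data, passing the limit was not always enough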;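 also: 100% uses oxytocin at 75 nM as the full agonist control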
Target sequence (P30559 whole entry, looked up): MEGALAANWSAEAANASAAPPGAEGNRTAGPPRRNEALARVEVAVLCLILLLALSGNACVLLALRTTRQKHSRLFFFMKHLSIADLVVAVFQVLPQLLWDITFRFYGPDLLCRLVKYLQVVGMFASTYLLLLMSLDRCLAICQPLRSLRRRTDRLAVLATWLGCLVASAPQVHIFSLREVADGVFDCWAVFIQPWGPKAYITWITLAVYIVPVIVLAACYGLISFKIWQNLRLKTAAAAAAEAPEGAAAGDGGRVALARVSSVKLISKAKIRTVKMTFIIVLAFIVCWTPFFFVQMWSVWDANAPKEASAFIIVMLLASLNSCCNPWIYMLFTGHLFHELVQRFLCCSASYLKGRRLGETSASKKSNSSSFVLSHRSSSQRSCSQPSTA
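Assay system: CHO cell line stably expressing human OTR | Also added: Oxytocin at about EC15, sub-maximal agonist stimulus | Times: Compound 6 min at room temperature before oxytocin, 100 s read | Measured by: Fluo-8 intracellular calcium fluorescence, ex 470-495, em 515-575 nm | Controls: EC15 oxytocin alone as 0%, 75 nM oxytocin as 100%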
V1aR counter: counter-screen for oxytocin receptor agonists: human V1a receptor agonists | P37288 | CHO-V1R cells, Fluo-8 calcium fluorescence, agonist mode; 0% DMSO, 100% 3 nM vasopressin | activation, % at 3 µM | 320,000 tested, 0.25% active | AID 2797;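 active = activation above the mean activation of all tested compounds plus 3 SD, per screening run, cut at about 20% in these data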;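 also: signal is peak over basal fluorescence ratio across a 100 second FLIPR read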
OXTR ag: activates the human oxytocin receptor. 320,000 tested, 0.32% active. activation, % at 3 µM. CHO-OTR cells, Fluo-8 calcium fluorescence; normalized: DMSO 0%, oxytocin 100%. AID 2435. P30559;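 active = activation above the mean of all tested compounds plus 3 SD, cutoff set per screening run, cut at about 20% in these data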;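 also: peak over basal fluorescence ratio from a 100 s FLIPR kinetic read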
Active calls of the source: *; nt = no result shown.

SMILES	TRPN1 ag	CRFBP-R2 agonist	TRPML3 agonist	OXTR potentiate	V1aR counter	OXTR ag
CCc1ccccc1N1C(=O)/C(=C/c2ccc(N3CCN(C)CC3)o2)C(=O)NC1=S	3	55*	1	-8	0	1
CN1C(=O)C(=Cc2ccc(N3CCCCCC3)o2)C(=O)N(C)C1=S	11	99*	6	-4	20	12
COc1ccc(CNCCc2c(C)[nH]c3ccc(OC(F)(F)F)cc23)c(OC)c1	nt	1	nt	-23	41*	41*
c1ccc2c(c1)[nH]c1cnccc12	-1	-2	0	-8	1	0
Nc1ccc2ccc3cccc[n+]3c2c1	nt	163*	nt	-16	92*	38*
Cc1cccc(N2C(=O)/C(=C/c3ccc(N4CCN(C)CC4)o3)C(=O)NC2=S)c1C	2	51*	1	-3	2	1
CC1OC(OC2C=C3CCC4C(CCC5(C)C(c6ccc(=O)oc6)CCC45O)C3(C)CC2)C(O)C(OC2OC(CO)C(O)C(O)C2O)C1O (centres undefined)	nt	2	nt	nt	nt	nt
O=[N+]([O-])c1ccc(N2CCCCCC2)c2nonc12	nt	191*	nt	-26	534*	413*
CC1(C)CN=C(Nc2ccc(F)c(F)c2)S1	0	9	0	-8	13	5
C[C@H](CO)N1C[C@H](C)[C@H](CN(C)C(=O)Oc2ccccc2)OCc2cnnn2CCCC1=O	nt	-1	nt	nt	nt	nt
CC(C(=O)Nc1ccc(Br)cc1C(=O)c1ccccc1)N1CCCCC1 (centres undefined)	-1	-2	-1	12*	-1	-2
CC12CCC(=O)C=C1CCC1C2CCC2(C)C(O)(C(=O)CO)CCC12O (centres undefined)	nt	-1	nt	nt	nt	nt
O=P(NC1CCCCC1)(Oc1ccccc1)Oc1ccccc1	nt	3	nt	nt	nt	nt
Cc1cc(/C=C2\C(=O)NC(=O)N(C)C2=O)c(C)n1-c1ccc2c(c1)OCO2	0	-1	1	-14	0	0
Cc1cc2c(C(F)(F)F)cc(=O)oc2c2c1NCCC2	2	178*	2	-1	9	4
O=C1NC(=O)N(c2ccc3c(c2)OCO3)C(=O)/C1=C\c1ccc(N2CCCCC2)o1	1	73*	1	-8	12	9
CCCCn1c(O)c(C(CC)=NCCc2ccccc2)c(=O)[nH]c1=O	-1	5	0	-2	3	1
N#Cc1ccccc1OCC(=O)N1CCN(CC(=O)Nc2ccc(F)cc2)CC1	nt	0	nt	nt	nt	nt
CCS(=O)(=O)CCSP(=O)(OC)OC	nt	-1	nt	nt	nt	nt
CC1(C)CN=C(Nc2ccc(F)c(Cl)c2)S1	0	17	0	-14	27*	16
S=C(NCCc1ccccc1)N1Cc2ccccc2-n2nncc2C1	nt	-1	nt	nt	nt	nt
c1ccc(C2(NC3=NCCO3)CCCCC2)cc1	nt	32	nt	nt	nt	nt
CCCCn1c(O)c(C(=O)/C=C/c2c[nH]c3ccccc23)c(=O)[nH]c1=O	-1	130*	1	-12	4	5
CC(C)(C)C(=O)N1Cc2cnnn2-c2ccccc2C1C#N (centres undefined)	nt	-2	nt	nt	nt	nt
O=C1CC23c4ccccc4N4C(=O)CC5OCC=C6CN1C2CC6C5C43 (centres undefined)	nt	1	nt	nt	nt	nt
SMILES	TRPN1 ag	CRFBP-R2 agonist	TRPML3 agonist	OXTR potentiate	V1aR counter	OXTR ag
O=c1cc(C(F)(F)F)c2cc3c4c(c2o1)CCCN4CCC3	11	173*	8	-18	152*	169*
O=[N+]([O-])c1ccc(N2CCCCC2)c2ncccc12	-2	-2	0	-2	4	-1
Cc1c2ccncc2c(C)c2c1[nH]c1ccccc12	6	101*	4	1	11	9
O=[N+]([O-])c1ccc(NCc2ccccc2)c2nonc12	332*	493*	216*	-17	692*	693*
C/C=C(\C)C(=O)OC1C(C)=C2C(C1OC(=O)CCCCC)C(C)(OC(C)=O)CC(OC(=O)CCC)C1(O)C2OC(=O)C1(C)O (centres undefined)	nt	nt	nt	-11	65*	62*
Cc1ccccc1N1C(=O)/C(=C/c2ccco2)C(=O)NC1=S	nt	nt	nt	-5	4	2
